Results published in ChEMBL document CHEMBL4020842, “Discovery of N1-(4-((7-Cyclopentyl-6-(dimethylcarbamoyl)-7 H-pyrrolo[2,3- d]pyrimidin-2-yl)amino)phenyl)- N8-hydroxyoctanediamide as a Novel Inhibitor Targeting Cyclin-dependent Kinase 4/9 (CDK4/9) and Histone Deacetlyase1 (HDAC1) against Malignant Cancer” (J Med Chem, 2018).
One block for each compound: values may come before it. Calls of active or inactive are those of the source. No cut-off for these calls is given here.

Tests used:
[1] = target: T1, Histone deacetylase 1 (Homo sapiens, UniProt Q13547); test: Potency index, ratio of vorinostat IC50 to compound IC50 for HDAC1 (unknown origin)
T1 sequence (Q13547 whole entry): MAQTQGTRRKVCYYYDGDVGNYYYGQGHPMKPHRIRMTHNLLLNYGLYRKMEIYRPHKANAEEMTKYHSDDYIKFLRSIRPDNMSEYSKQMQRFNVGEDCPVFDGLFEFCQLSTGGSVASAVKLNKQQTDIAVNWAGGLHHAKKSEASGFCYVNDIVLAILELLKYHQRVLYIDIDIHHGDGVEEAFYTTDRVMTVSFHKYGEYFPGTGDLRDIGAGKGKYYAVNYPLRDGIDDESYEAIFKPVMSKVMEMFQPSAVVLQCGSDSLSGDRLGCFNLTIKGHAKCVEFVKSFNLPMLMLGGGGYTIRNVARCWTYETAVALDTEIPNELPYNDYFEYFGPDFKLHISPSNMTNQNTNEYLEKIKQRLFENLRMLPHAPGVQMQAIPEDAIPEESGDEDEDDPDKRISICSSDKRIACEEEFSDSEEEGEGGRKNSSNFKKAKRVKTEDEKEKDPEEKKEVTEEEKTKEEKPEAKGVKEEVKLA

[2] = target: T1, Histone deacetylase 1; test: Inhibition of HDAC1 (unknown origin)
[3] = target: CDK4/Cyclin D3 (Homo sapiens, UniProt P11802); test: Inhibition of recombinant human full length N-terminal GST-tagged CDK4/Cyclin-D3 co-expressed in baculovirus infected sf21 cells using Rb substrate in presence of [gamma33P]ATP after 10 mins by scintillation counting method
Chain of CDK4/Cyclin D3 (P11802 whole entry): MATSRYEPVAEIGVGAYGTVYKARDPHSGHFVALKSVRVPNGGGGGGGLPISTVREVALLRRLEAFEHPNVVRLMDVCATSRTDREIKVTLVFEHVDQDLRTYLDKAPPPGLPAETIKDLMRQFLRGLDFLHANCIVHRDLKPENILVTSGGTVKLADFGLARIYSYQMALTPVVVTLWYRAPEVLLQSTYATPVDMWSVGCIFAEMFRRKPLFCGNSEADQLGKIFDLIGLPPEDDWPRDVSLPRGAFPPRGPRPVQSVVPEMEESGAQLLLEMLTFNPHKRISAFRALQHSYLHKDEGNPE
Chain of CDK4/Cyclin D3 (P30281 whole entry, further chain): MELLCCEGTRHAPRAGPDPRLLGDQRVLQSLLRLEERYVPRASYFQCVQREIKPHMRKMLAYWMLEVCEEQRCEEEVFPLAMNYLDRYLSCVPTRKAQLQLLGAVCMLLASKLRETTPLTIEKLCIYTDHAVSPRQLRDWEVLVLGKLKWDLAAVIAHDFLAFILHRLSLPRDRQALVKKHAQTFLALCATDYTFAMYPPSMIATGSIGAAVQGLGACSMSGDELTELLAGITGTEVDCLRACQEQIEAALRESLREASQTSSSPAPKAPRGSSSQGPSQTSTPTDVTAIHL

[4] = tested on: T47D; test: Induction of apoptosis in human T47D cells assessed as live cells at 10 uM after 48 hrs by annexin V-FITC/propidium iodide staining based flow cytometry (reference value: 85.3%); type: functional
[5] = tested on: A549; test: Induction of apoptosis in human A549 cells assessed as live cells at 10 uM after 48 hrs by annexin V-FITC/propidium iodide staining based flow cytometry (reference value: 92.7%); type: functional
[6] = tested on: NCI-H460; test: Induction of apoptosis in human NCI-H460 cells assessed as necrotic cells at 10 uM after 48 hrs by annexin V-FITC/propidium iodide staining based flow cytometry (reference value: 1.34%); type: functional
[7] = tested on: NCI-H460; test: Induction of apoptosis in human NCI-H460 cells assessed as live cells at 10 uM after 48 hrs by annexin V-FITC/propidium iodide staining based flow cytometry (reference value: 97.3%); type: functional
[8] = tested on: Hep 3B2; test: Induction of apoptosis in human Hep3B cells assessed as live cells at 10 uM after 48 hrs by annexin V-FITC/propidium iodide staining based flow cytometry (reference value: 97.9%); type: functional
[9] = tested on: MDA-MB-231; test: Induction of apoptosis in human MDA-MB-231 cells assessed as live cells at 10 uM after 48 hrs by annexin V-FITC/propidium iodide staining based flow cytometry (reference value: 98.1%); type: functional
[10] = tested on: A549; test: Induction of apoptosis in human A549 cells assessed as early apoptotic cells at 10 uM after 48 hrs by annexin V-FITC/propidium iodide staining based flow cytometry (reference value: 0.41%); type: functional
[11] = tested on: MDA-MB-231; test: Induction of apoptosis in human MDA-MB-231 cells assessed as necrotic cells at 10 uM after 48 hrs by annexin V-FITC/propidium iodide staining based flow cytometry (reference value: […]); type: functional
[12] = tested on: NCI-H460; test: Induction of apoptosis in human NCI-H460 cells assessed as late apoptotic cells at 10 uM after 48 hrs by annexin V-FITC/propidium iodide staining based flow cytometry (reference value: 1.29%); type: functional
[13] = tested on: A549; test: Induction of apoptosis in human A549 cells assessed as late apoptotic cells at 10 uM after 48 hrs by annexin V-FITC/propidium iodide staining based flow cytometry (reference value: 0.88%); type: functional
[14] = tested on: MDA-MB-231; test: Induction of apoptosis in human MDA-MB-231 cells assessed as late apoptotic cells at 10 uM after 48 hrs by annexin V-FITC/propidium iodide staining based flow cytometry (reference value: 1.53%); type: functional
[15] = tested on: A549; test: Induction of apoptosis in human A549 cells assessed as necrotic cells at 10 uM after 48 hrs by annexin V-FITC/propidium iodide staining based flow cytometry (reference value: […]%); type: functional
[16] = tested on: NCI-H460; test: Induction of apoptosis in human NCI-H460 cells assessed as early apoptotic cells at 10 uM after 48 hrs by annexin V-FITC/propidium iodide staining based flow cytometry (reference value: 0.11%); type: functional
[17] = tested on: Hep 3B2; test: Induction of apoptosis in human Hep3B cells assessed as necrotic cells at 10 uM after 48 hrs by annexin V-FITC/propidium iodide staining based flow cytometry (reference value: 4.97%); type: functional
[18] = tested on: Hep 3B2; test: Cytotoxicity against human Hep3B cells assessed as reduction in cell viability after 72 hrs by CCK8 assay
[19] = tested on: T47D; test: Induction of apoptosis in human T47D cells assessed as late apoptotic cells at 10 uM after 48 hrs by annexin V-FITC/propidium iodide staining based flow cytometry (reference value: 6.16%); type: functional
[20] = tested on: 4T1; test: Antitumor activity against mouse Fluc-labeled 4T1 cells implanted in Balb/c mouse assessed as reduction in tumor weight at 130 mg/kg, ip administered daily for 18 days measured after 8 to 25 days; type: functional, organism-based
Outline: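 Luciferase (Fluc) reporter introduced into 4T1 cells by lentiviral transduction. Cells implanted orthotopically into mammary fat pads of female BALB/c mice aged 6–8 weeks. Once tumours averaged 100 mm3, dosing was daily by IP injection. Bioluminescence imaging was done at days 8 and 25 to reflect viable tumour cell number. Tumour weight was recorded at study end.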

[21] = tested on: T47D; test: Induction of apoptosis in human T47D cells assessed as necrotic cells at 10 uM after 48 hrs by annexin V-FITC/propidium iodide staining based flow cytometry (reference value: 0.8%); type: functional
[22] = tested on: HepG2; test: Induction of apoptosis in human HepG2 cells assessed as late apoptotic cells at 10 uM after 48 hrs by annexin V-FITC/propidium iodide staining based flow cytometry (reference value: 0.64%); type: functional
[23] = tested on: T47D; test: Induction of apoptosis in human T47D cells assessed as early apoptotic cells at 10 uM after 48 hrs by annexin V-FITC/propidium iodide staining based flow cytometry (reference value: 7.7%); type: functional
[24] = tested on: HepG2; test: Induction of apoptosis in human HepG2 cells assessed as early apoptotic cells at 10 uM after 48 hrs by annexin V-FITC/propidium iodide staining based flow cytometry (reference value: 0.3%); type: functional
[25] = tested on: MDA-MB-231; test: Induction of apoptosis in human MDA-MB-231 cells assessed as early apoptotic cells at 10 uM after 48 hrs by annexin V-FITC/propidium iodide staining based flow cytometry (reference value: 0.4%); type: functional
[26] = tested on: HepG2; test: Induction of apoptosis in human HepG2 cells assessed as live cells at 10 uM after 48 hrs by annexin V-FITC/propidium iodide staining based flow cytometry (reference value: 96.7%); type: functional
[27] = tested on: Hep 3B2; test: Induction of apoptosis in human Hep3B cells assessed as late apoptotic cells at 10 uM after 48 hrs by annexin V-FITC/propidium iodide staining based flow cytometry (reference value: 5.25%); type: functional
[28] = tested on: HepG2; test: Induction of apoptosis in human HepG2 cells assessed as necrotic cells at 10 uM after 48 hrs by annexin V-FITC/propidium iodide staining based flow cytometry (reference value: 2.32%); type: functional

Ratio IC50 [1]: 10 to 100
IC50 [2]: 1.6 nM
IC50 [3]: 26 nM
SMILES: CN(C)C(=O)c1cc2cnc(Nc3ccc(C(=O)NCCCCCCCC(=O)NO)cc3)nc2n1C1CCCC1

IC50 [3]: 10 nM
SMILES: COC(=O)CCCCCC(=O)Nc1ccc(Nc2ncc3cc(C(=O)N(C)C)n(C4CCCC4)c3n2)cc1

Ratio IC50 [1]: 10 to 100
IC50 [2]: > 5000 nM
IC50 [3]: 10 nM
SMILES: CN(C)C(=O)c1cc2cnc(Nc3ccc(NC(=O)CCCCCCCO)cc3)nc2n1C1CCCC1

IC50 [3]: 11 nM
SMILES: COC(=O)CCCCCCNC(=O)c1ccc(Nc2ncc3cc(C(=O)N(C)C)n(C4CCCC4)c3n2)cc1

Ratio IC50 [1]: 10 to 100
IC50 [2]: > 5000 nM
IC50 [3]: 18 nM
SMILES: CN(C)C(=O)c1cc2cnc(Nc3ccc(NC(=O)CCCCCCC(=O)O)cc3)nc2n1C1CCCC1

Ratio IC50 [1]: 10 to 100
IC50 [2]: > 5000 nM
IC50 [3]: 10 nM
SMILES: CCCCCC(=O)Nc1ccc(Nc2ncc3cc(C(=O)N(C)C)n(C4CCCC4)c3n2)cc1

Ratio IC50 [1]: 10 to 100
IC50 [2]: 423 nM
IC50 [3]: 93 nM
SMILES: CN(C)C(=O)c1cc2cnc(Nc3ccc(NC(=O)CCCCCCC(=O)NO)cn3)nc2n1C1CCCC1

Ratio IC50 [1]: 10 to 100
IC50 [2]: 53 nM
IC50 [3]: 10 nM
SMILES: CN(C)C(=O)c1cc2cnc(Nc3ccc(CNC(=O)CCCCCCC(=O)NO)cc3)nc2n1C1CCCC1

IC50 [3]: 26 nM
SMILES: COC(=O)CCCCCCC(=O)Nc1cccc(Nc2ncc3cc(C(=O)N(C)C)n(C4CCCC4)c3n2)c1

IC50 [3]: 7.3 nM
SMILES: COC(=O)CCCCCNC(=O)c1ccc(Nc2ncc3cc(C(=O)N(C)C)n(C4CCCC4)c3n2)cc1

Ratio IC50 [1]: 10 to 100
IC50 [2]: > 5000 nM
IC50 [3]: 12 nM
SMILES: COC(=O)CCCCCCC(=O)Nc1ccc(Nc2ncc3cc(C(=O)N(C)C)n(C4CCCC4)c3n2)cc1

IC50 [3]: 29 nM
SMILES: CCCCCCCC(=O)Nc1ccc(Nc2ncc3cc(C(=O)N(C)C)n(C4CCCC4)c3n2)cc1

SMILES: O=C(CCCCCCC(=O)Nc1ccccc1)NO [VORINOSTAT]
Activity [4]: 20.4%
Activity [5]: 42.1%
Activity [6]: 4.81%
Activity [7]: 86.6%
Activity [8]: 53.2%
Activity [9]: 74.8%
Activity [10]: 6.41%
Activity [11]: 2.72%
Activity [12]: 6.4%
Activity [13]: 33.4%
Activity [14]: 18.7%
Activity [15]: 18.1%
Activity [16]: 2.2%
Activity [17]: 3.43%
IC50 [18]: 2300 nM
Activity [19]: 26.4%
Activity [20]: Active
Activity [21]: 4.48%
Activity [22]: 14%
Activity [23]: 48.6%
Activity [24]: 5.43%
Activity [25]: 3.74%
Activity [26]: 74.9%
Activity [27]: 32.8%
Activity [28]: 5.69%

Ratio IC50 [1]: 10 to 100
IC50 [2]: 2.6 nM
IC50 [3]: > 5000 nM
SMILES: O=C(CCCCCCC(=O)Nc1ccc(Nc2ncc3ncn(C4CCCC4)c3n2)cc1)NO

IC50 [3]: 23 nM
SMILES: COC(=O)CCCCCNC(=O)Nc1ccc(Nc2ncc3cc(C(=O)N(C)C)n(C4CCCC4)c3n2)cc1

IC50 [3]: > 5000 nM
SMILES: COC(=O)CCCCCCC(=O)Nc1ncc2cc(C(=O)N(C)C)n(C3CCCC3)c2n1

Ratio IC50 [1]: 10 to 100
IC50 [2]: 37 nM
IC50 [3]: > 5000 nM
SMILES: CN(C)C(=O)c1cc2cnc(Nc3ccccc3NC(=O)CCCCCCC(=O)NO)nc2n1C1CCCC1

IC50 [3]: 16 nM
SMILES: COC(=O)CCCCCCC(=O)Nc1ccc(Nc2ncc3cc(C(=O)N(C)C)n(C4CCCC4)c3n2)cn1

Ratio IC50 [1]: 10 to 100
IC50 [2]: 39 nM
IC50 [3]: 13 nM
SMILES: CN(C)C(=O)c1cc2cnc(Nc3ccc(N4CCN(C(=O)CCCCCCC(=O)NO)CC4)cn3)nc2n1C1CCCC1

IC50 [3]: 8.2 nM
SMILES: COC(=O)CCCCCCCNC(=O)c1ccc(Nc2ncc3cc(C(=O)N(C)C)n(C4CCCC4)c3n2)cc1

Ratio IC50 [1]: 10 to 100
IC50 [2]: 3 nM
IC50 [3]: 8.1 nM
SMILES: CN(C)C(=O)c1cc2cnc(Nc3ccc(NC(=O)CCCCCCCC(=O)NO)cc3)nc2n1C1CCCC1
